pIC50: −log10 of the molar value. Activity calls are given as the source filed them. No cut-off for these calls is given here.
Columns and labels:
[1] = molecular target: T1, Polyunsaturated fatty acid 5-lipoxygenase (Homo sapiens) (UniProt P09917); experiment: Ratio of curcumin IC50 to compound IC50 for 5-LO-mediated LTB4 formation in LPS-stimulated human monocytes preincubated for 15 mins before arachidonic acid substrate addition measured after 30 mins by UPLC-MS/MS analysis; format: cell-based
T1 sequence (whole entry): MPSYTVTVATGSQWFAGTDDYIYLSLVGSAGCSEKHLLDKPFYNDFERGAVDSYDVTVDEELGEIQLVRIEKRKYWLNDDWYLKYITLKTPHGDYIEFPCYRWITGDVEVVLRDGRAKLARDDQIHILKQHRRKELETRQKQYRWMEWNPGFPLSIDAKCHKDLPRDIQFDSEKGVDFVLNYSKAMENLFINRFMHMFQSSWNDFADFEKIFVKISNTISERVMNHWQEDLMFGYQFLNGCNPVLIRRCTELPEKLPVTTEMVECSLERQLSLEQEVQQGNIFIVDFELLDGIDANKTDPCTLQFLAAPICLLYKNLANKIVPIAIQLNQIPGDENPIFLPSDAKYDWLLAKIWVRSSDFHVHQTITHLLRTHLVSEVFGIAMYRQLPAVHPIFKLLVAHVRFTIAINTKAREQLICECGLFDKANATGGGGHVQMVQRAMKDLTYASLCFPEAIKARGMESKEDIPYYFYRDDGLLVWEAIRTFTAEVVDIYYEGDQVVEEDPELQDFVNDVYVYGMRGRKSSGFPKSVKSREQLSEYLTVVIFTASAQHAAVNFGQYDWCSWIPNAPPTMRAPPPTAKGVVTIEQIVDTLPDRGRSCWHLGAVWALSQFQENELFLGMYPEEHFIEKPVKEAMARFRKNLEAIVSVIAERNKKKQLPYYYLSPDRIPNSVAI

[2] = molecular target: T2, Prostaglandin G/H synthase 1 (Homo sapiens, UniProt P23219); experiment: Inhibition of COX1-mediated PGE2 production in human platelets assessed as residual activity by measuring formation of 12-HHT from arachidonic acid preincubated at 10 uM for 5 mins measured after 5 mins by RP-HPLC analysis relative to control
T2 sequence (P23219 whole entry): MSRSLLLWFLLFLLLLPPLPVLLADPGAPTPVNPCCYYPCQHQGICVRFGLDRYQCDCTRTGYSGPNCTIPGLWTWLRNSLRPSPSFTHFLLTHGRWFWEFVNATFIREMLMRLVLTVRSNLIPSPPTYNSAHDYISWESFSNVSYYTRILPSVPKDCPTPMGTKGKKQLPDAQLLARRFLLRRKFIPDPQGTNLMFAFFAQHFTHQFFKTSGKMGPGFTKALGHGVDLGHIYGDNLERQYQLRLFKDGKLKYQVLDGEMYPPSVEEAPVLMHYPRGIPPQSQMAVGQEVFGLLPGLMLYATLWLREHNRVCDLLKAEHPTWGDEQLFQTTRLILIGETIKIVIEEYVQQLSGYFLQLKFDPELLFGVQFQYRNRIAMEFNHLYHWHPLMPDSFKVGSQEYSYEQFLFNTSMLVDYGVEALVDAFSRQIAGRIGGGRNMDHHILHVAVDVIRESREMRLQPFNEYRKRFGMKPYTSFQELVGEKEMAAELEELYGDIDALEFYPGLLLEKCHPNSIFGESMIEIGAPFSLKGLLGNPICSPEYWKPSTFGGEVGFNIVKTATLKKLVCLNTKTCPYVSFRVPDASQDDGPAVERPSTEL
How it was run: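 Washed human platelets, 10⁸/mL in PBS pH 7.4 with 1 mM CaCl2: 5 min compound preincubation at room temperature, then 1 min at 37 °C. Arachidonic acid 5 μM added; 5 min at 37 °C. 12-HHT extracted and measured by RP-HPLC.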

[3] = molecular target: T1, Polyunsaturated fatty acid 5-lipoxygenase (Homo sapiens); experiment: Ratio of curcumin IC50 to compound IC50 for 5-LO-mediated 5-HETE formation in LPS-stimulated human monocytes preincubated for 15 mins before arachidonic acid substrate addition measured after 30 mins by UPLC-MS/MS analysis; format: cell-based
[4] = molecular target: T2, Prostaglandin G/H synthase 1; experiment: Inhibition of COX1-mediated PGF2alpha formation in LPS-stimulated human monocytes preincubated for 15 mins before arachidonic acid substrate addition measured after 30 mins by UPLC-MS/MS analysis; format: cell-based
[5] = molecular target: T1, Polyunsaturated fatty acid 5-lipoxygenase (Homo sapiens); experiment: Ratio of curcumin IC50 to compound IC50 for 5-LO-mediated 5,12-DiHETE formation in LPS-stimulated human monocytes preincubated for 15 mins before arachidonic acid substrate addition measured after 30 mins by UPLC-MS/MS analysis; format: cell-based
[6] = molecular target: T3, Prostaglandin E synthase (Homo sapiens) (UniProt O14684); experiment: Inhibition of mPGES1-mediated PGE2 production in microsomes of IL-1beta stimulated human A549 cells assessed as residual activity preincubated at 10 uM for 15 mins by RP-HPLC analysis relative to control; format: cell-based
T3 sequence (whole entry): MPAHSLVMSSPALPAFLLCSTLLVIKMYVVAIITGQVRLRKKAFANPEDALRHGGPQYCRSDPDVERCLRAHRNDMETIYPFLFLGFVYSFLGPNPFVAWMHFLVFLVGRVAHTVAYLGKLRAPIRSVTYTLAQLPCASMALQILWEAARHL
How it was run: (§1)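 mPGES-1 source: microsomes of A549 cells treated 48 h with IL-1β 2 ng/mL, at 25−50 μg protein/mL in 0.1 M potassium phosphate pH 7.4 with 2.5 mM glutathione. Compound preincubation 15 min at 4 °C; PGH2 (20 μM final) for 1 min; FeCl2/citric acid stop with 11β-PGE2 internal standard. PGE2 by RP-HPLC.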

[7] = molecular target: T4, Prostaglandin G/H synthase 1 (Ovis aries) (UniProt P05979); experiment: Inhibition of purified ovine COX-1 assessed as residual activity by measuring formation of 12-HHT from arachidonic acid preincubated at 10 uM for 5 mins before substrate addition measured after 5 mins by HPLC analysis relative to control
T4 sequence (whole entry): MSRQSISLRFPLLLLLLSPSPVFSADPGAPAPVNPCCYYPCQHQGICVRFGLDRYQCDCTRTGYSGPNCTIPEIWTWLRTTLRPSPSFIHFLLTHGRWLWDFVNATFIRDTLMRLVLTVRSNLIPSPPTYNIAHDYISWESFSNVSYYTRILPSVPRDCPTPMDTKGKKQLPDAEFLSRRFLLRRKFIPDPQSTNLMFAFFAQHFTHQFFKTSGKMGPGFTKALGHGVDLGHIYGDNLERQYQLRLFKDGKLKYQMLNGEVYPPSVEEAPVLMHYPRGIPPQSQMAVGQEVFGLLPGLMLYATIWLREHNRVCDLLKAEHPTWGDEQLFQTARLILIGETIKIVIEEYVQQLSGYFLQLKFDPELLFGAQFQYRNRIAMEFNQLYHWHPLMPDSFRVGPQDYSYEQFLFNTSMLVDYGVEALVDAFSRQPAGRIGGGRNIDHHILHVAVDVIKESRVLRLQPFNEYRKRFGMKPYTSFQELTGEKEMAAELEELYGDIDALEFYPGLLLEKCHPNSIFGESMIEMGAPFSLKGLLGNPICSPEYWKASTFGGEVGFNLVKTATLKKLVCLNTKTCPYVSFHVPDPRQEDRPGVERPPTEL
How it was run: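 Purified ovine COX-1 (50 units) in 100 mM Tris pH 8 with 5 mM glutathione, 5 μM hemoglobin and 100 μM EDTA. Preincubated 5 min at 4 °C then 1 min at 37 °C. 5 μM arachidonic acid added; 12-HHT extracted after 5 min and measured by HPLC. Residual activity at 10 μM, three independent experiments.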

[8] = molecular target: T2, Prostaglandin G/H synthase 1; experiment: Inhibition of COX1-mediated PGD2 formation in LPS-stimulated human monocytes preincubated for 15 mins before arachidonic acid substrate addition measured after 30 mins by UPLC-MS/MS analysis; format: cell-based
Prostaglandin E synthase = molecular target: T5, Prostaglandin E synthase (Homo sapiens, UniProt O14684); experiment: Inhibition of mPGES1-mediated PGE2 production in microsomes of IL-1beta stimulated human A549 cells preincubated for 15 mins by RP-HPLC analysis; format: cell-based; conditions: for pIC50: read-out: IC50; for IC50: a549; how it was run: as §1
T5 sequence (O14684 whole entry): T3 sequence (whole entry)

[9] = molecular target: T4, Prostaglandin G/H synthase 1 (Ovis aries); experiment: Inhibition of purified ovine COX-1 assessed as residual activity by measuring formation of 12-HHT from arachidonic acid preincubated at 10 uM for 5 mins before substrate addition measured after 5 mins by HPLC analysis relative to control; values are per cent of control

Row | SMILES | Ratio IC50 [1] | inhibition [2] | Ratio IC50 [3] | inhibition [4] | Ratio IC50 [5] | Activity [6] | inhibition [7] | inhibition [8] | pIC50 (Prostaglandin E synthase) | residual activity [9] | IC50 (Prostaglandin E synthase) | pIC50 [4] | pIC50 [8]
1 | COc1cc(/C=C/c2cc(-c3ccc(O)c(OC)c3)[nH]n2)ccc1O | 2 | inactive | 2 | Active | 2 | 62.2% | inactive | Active | – | – | – | – | –
2 | COc1cc(/C=C/C(=O)CC(=O)/C=C/c2ccc(O)c(OC)c2)ccc1O [CURCUMIN] | – | – | – | Active | – | – | inactive | Active | 6.22 | – | – | – | –
3 | COc1cc(/C=C/c2cc(/C=C/c3ccc(O)c(OC)c3)[nH]n2)ccc1O [CURCUMIN PYRAZOLE] | 2 | – | 2 | Active | 2 | 54.8% | inactive | Active | – | – | – | – | –
4 | COc1cc(/C=C/C(=O)CC(=O)/C=C/c2cc(CC=C(C)C)c(O)c(OC)c2)cc(CC=C(C)C)c1O | – | inactive | – | – | – | 59.6% | – | – | – | 80.2% | – | – | –
5 | COc1cc(/C=C/C(=O)CC(=O)c2ccc(O)c(OC)c2)ccc1O | – | inactive | – | – | – | 72.6% | inactive | – | – | – | – | – | –
6 | COc1cc(/C=C/C(=O)/C=C/c2ccc(O)c(OC)c2)ccc1O | – | inactive | – | – | – | – | inactive | – | – | – | Not Active | – | –
7 | COc1cc(/C=C/c2cc(/C=C/c3cc(CC=C(C)C)c(O)c(OC)c3)[nH]n2)cc(CC=C(C)C)c1O | – | inactive | – | – | – | 68% | inactive | – | – | – | – | < 5.00 | < 5.00
8 | COc1cc(CCC(=O)CC(=O)CCc2ccc(O)c(OC)c2)ccc1O [TETRAHYDROCURCUMIN] | – | inactive | – | – | – | – | inactive | – | – | – | Not Active | – | –
9 | COc1cc(/C=C/C(=O)/C=C/c2cc(CC=C(C)C)c(O)c(OC)c2)cc(CC=C(C)C)c1O | 2 | inactive | 2 | – | 2 | – | – | – | 5.82 | 78.7% | – | – | –
